# Source: ChEMBL document CHEMBL4428072, “Pharmacophore Model To Discover OX1 and OX2 Orexin Receptor Ligands” (J Med Chem, 2016)
# Active and inactive are the calls of the source. The rule behind the calls is not given here.
# What was measured:
# [1] = target: T1, Orexin/Hypocretin receptor type 1 (Homo sapiens) (UniProt O43613); assay: Displacement of [125I]-orexin A from human OX1 receptor expressed in […] at 10 uM after 90 mins by scintillation counting
# T1 sequence (whole entry): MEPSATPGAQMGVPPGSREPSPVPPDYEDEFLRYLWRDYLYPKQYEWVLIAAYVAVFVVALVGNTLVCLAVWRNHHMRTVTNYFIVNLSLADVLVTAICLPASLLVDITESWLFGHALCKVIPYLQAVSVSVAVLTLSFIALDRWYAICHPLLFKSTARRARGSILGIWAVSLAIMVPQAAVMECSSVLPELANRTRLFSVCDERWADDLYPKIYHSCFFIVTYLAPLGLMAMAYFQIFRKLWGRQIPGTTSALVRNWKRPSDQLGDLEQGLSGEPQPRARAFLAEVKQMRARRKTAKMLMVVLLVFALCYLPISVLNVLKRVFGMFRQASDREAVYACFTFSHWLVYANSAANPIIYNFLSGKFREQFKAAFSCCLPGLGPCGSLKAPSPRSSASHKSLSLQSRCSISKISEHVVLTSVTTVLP
# [2] = target: T1, Orexin/Hypocretin receptor type 1 (Homo sapiens); assay: Agonist activity at human OX1 receptor expressed in CHO cells assessed as induction of Ca2+ elevation at 5 uM after 30 mins by FLIPR calcium 4 assay relative to orexin-A; type: functional, cell-based
# Procedure, shortened: (§1)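 Screening in CHO-hOX1 or CHO-hOX2 cells loaded with Calcium 4 dye in HBM (137 mM NaCl, 20 mM Hepes, 1 mM CaCl2, pH 7.4) + probenecid. Fluorescence at 485/525 nm, 37 °C. 30 s baseline, compound added to 5 μM final and read for 120 s; the delayed response was read 30 min after addition for 30 s. Tested once in triplicate; % of full orexin-A activation.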
# [3] = target: T1, Orexin/Hypocretin receptor type 1 (Homo sapiens); assay: Antagonist activity at human OX1 receptor expressed in CHO cells assessed as inhibition of orexin A-induced Ca2+ elevation at 5 uM after 30 mins by FLIPR calcium 4 assay; type: functional, cell-based
# Procedure, shortened: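 Screening second round: after the 5 μM compound agonist read in CHO-hOX1 cells, 0.3 nM orexin-A was added at 30 s to all wells and the inhibition of the Ca2+ response was read by Calcium 4 fluorescence at 37 °C. Vehicle controls were included in each column. Tested once in triplicate.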
# [4] = target: T2, Orexin/Hypocretin receptor type 1 (Homo sapiens, UniProt O43613); assay: Antagonist activity at human OX1 receptor expressed in […] assessed as inhibition of orexin A-induced Ca2+ elevation after 30 mins in presence of orexin A by FLIPR calcium 4 assay; type: functional, cell-based
# T2 sequence (O43613 whole entry): T1 sequence (whole entry)
# Procedure, shortened: (§2)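 Functional inhibition in CHO-hOX1 or CHO-hOX2 cells. Antagonist (10 nM–100 μM, 10-fold series) preincubated 10 min at 37 °C, then 0.3 nM orexin-A added. Ca2+ measured with Calcium 4 dye at 485/525 nm. Ki derived from inhibition of the orexin-A response. Three independent experiments in quadruplicate; mean ± SEM.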
# [5] = target: T1, Orexin/Hypocretin receptor type 1 (Homo sapiens); assay: Agonist activity at human OX1 receptor expressed in […] assessed as induction of Ca2+ elevation at 10 uM after 30 mins by FLIPR calcium 4 assay relative to orexin-A; type: functional, cell-based
# Procedure, shortened: (§3)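 CHO-hOX1 or CHO-hOX2 cells plated overnight at 1.5 × 10^4 cells/well, loaded with Calcium 4 dye in HBM + probenecid for 60 min at 37 °C. Fluorescence read at 485/525 nm, 37 °C. 30 s baseline, then compound at 10 μM (tested twice in validation; thrice at 1 and 10 μM in quadruplicate in characterization). Response expressed as % of orexin-A maximal response; background response measured within each experiment.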
# [6] = target: T1, Orexin/Hypocretin receptor type 1 (Homo sapiens); assay: Agonist activity at human OX1 receptor expressed in […] assessed as induction of Ca2+ elevation at 10 uM after 30 mins by FLIPR back ground response; type: functional, cell-based; procedure, shortened: as §3
# CHO = assay: Induction Ca2+ levels in CHO cells at 1 uM by FLIPR calcium 4 assay; type: functional, cell-based; conditions: Cricetulus griseus
# Procedure, shortened: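 Control CHO cells lacking orexin receptors, loaded with Calcium 4 dye in HBM + probenecid for 60 min at 37 °C. Compound added (1 and 10 μM) and the Ca2+ fluorescence response read at 485/525 nm at 37 °C.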
# [7] = target: T3, Orexin receptor type 2 (Homo sapiens) (UniProt O43614); assay: Agonist activity at human OX2 receptor expressed in CHO cells assessed as induction of Ca2+ elevation at 5 uM after 2 mins by FLIPR calcium 4 assay relative to orexin-A; type: functional, cell-based; procedure, shortened: as §1
# T3 sequence (whole entry): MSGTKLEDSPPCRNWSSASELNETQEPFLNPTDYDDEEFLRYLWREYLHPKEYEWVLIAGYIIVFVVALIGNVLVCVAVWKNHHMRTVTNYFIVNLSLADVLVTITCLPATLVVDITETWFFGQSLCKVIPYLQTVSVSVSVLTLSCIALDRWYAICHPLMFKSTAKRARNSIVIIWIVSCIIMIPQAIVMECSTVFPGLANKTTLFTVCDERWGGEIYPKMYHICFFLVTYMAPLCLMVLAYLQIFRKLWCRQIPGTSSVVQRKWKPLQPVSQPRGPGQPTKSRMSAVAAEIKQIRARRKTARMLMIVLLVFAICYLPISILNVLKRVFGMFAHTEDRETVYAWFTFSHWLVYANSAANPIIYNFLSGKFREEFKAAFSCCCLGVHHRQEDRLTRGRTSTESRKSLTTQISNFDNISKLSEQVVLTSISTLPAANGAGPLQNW
# [8] = target: T3, Orexin receptor type 2 (Homo sapiens); assay: Agonist activity at human OX2 receptor expressed in […] assessed as induction of Ca2+ elevation at 10 uM after 30 mins by FLIPR calcium 4 assay relative to orexin-A; type: functional, cell-based; procedure, shortened: as §3
# [9] = target: T1, Orexin/Hypocretin receptor type 1 (Homo sapiens); assay: Agonist activity at human OX1 receptor expressed in CHO cells assessed as induction of Ca2+ elevation at 10 uM after 30 mins in presence of TCS-1102 by FLIPR calcium 4 assay relative to orexin-A; type: functional, cell-based
# Procedure, shortened: (§4)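 Agonist Ca2+ read in CHO-hOX1 or CHO-hOX2 cells loaded with Calcium 4 dye at 37 °C. Compound at 10 μM was added with or without 10 μM orexin antagonist to define the receptor-specific response. Expressed as % of full orexin-A response, taken from orexin-A concentration–response curves run in each experiment.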
# Orexin receptor type 2 [10] = target: T4, Orexin receptor type 2 (Homo sapiens, UniProt O43614); assay: Displacement of [125I]-orexin A from human OX2 receptor expressed in […] after 90 mins by scintillation counting
# T4 sequence (O43614 whole entry): T3 sequence (whole entry)
# Procedure, shortened: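 Intact CHO-hOX1 or CHO-hOX2 cells in HBM + 0.1% stripped BSA + 30 μM dyngo 4a, preincubated 10 min (10 μM antagonist used to define nonspecific binding). 0.05 nM [125I]-orexin-A added with compound (10 nM–100 μM, 10-fold series). Incubated 90 min at room temperature, wells dried, scintillation counted. At least three experiments; IC50/Ki by nonlinear fitting.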
# [11] = target: T3, Orexin receptor type 2 (Homo sapiens); assay: Agonist activity at human OX2 receptor expressed in […] assessed as induction of Ca2+ elevation at 10 uM after 30 mins by FLIPR back ground response; type: functional, cell-based; procedure, shortened: as §3
# [12] = target: T3, Orexin receptor type 2 (Homo sapiens); conditions: CHO, at 10 µM
# [13] = target: T1, Orexin/Hypocretin receptor type 1 (Homo sapiens); assay: Agonist activity at human OX1 receptor expressed in CHO cells assessed as induction of Ca2+ elevation at 5 uM after 2 mins by FLIPR calcium 4 assay relative to orexin-A; type: functional, cell-based; procedure, shortened: as §1
# Orexin receptor type 2 [14] = target: T4, Orexin receptor type 2; assay: Antagonist activity at human OX2 receptor expressed in […] assessed as inhibition of orexin A-induced Ca2+ elevation […] in presence of orexin A by FLIPR calcium 4 assay; type: functional, cell-based; procedure, shortened: as §2
# [15] = target: T1, Orexin/Hypocretin receptor type 1 (Homo sapiens); assay: Ratio of Ki for human OX1 receptor expressed in […] assessed as inhibition of orexin A-induced Ca2+ elevation to Ki for human OX1 receptor expressed in CHO cells by [125I]-orexin A displacement assay
# [16] = target: T3, Orexin receptor type 2 (Homo sapiens); conditions: CHO, at 5 µM
# Homo sapiens = organism: Homo sapiens; assay: Ratio of Ki for human OX1 receptor expressed in CHO cells to Ki for human OX2 receptor expressed in CHO cells by Ca2+ elevation based assay; type: cell-based; procedure, shortened: as §2
# [17] = target: T3, Orexin receptor type 2 (Homo sapiens); assay: Agonist activity at human OX2 receptor expressed in CHO cells assessed as induction of Ca2+ elevation at 10 uM after 30 mins in presence of TCS-1102 by FLIPR calcium 4 assay relative to orexin-A; type: functional, cell-based; procedure, shortened: as §4
Structure (SMILES),inhibition [1] [%],Activity [2],inhibition [3] [%],Ki [4] [µM],Activity [5] [%],fold change (FC) [6],Activity (CHO),Activity [7],Activity [8] [%],Activity [9] [%],IC50 (Orexin receptor type 2 [10]) [µM],Ki (Orexin receptor type 2 [10]) [µM],fold change (FC) [11],inhibition [12] [%],Activity [13],Ki (Orexin receptor type 2 [14]) [µM],Ratio Ki [15],inhibition [16] [%],Ratio Ki (Homo sapiens),Activity [17] [%]
Cc1cccc2c1[nH]c1nc(N/N=C\c3c4ccccc4cc4ccccc34)nnc12,> 50,Active,> 20,16.2,,,,,,,,,,,,,,,,
CC(/C=C/c1ccccc1)=N/Nc1nc(Nc2ccccc2)nc(-n2nc(C)cc2C)n1,20 to 40,Active,,,5.4,2.8,inactive,Active,1 to 3.7,2.1,11.8,17.8,1.4 to 2.2,20 to 40,Active,,,,,
CCOC(=O)c1c(NC(=O)C(C)Sc2nnc(CNC(=O)c3cc(OC)cc(OC)c3)n2-c2ccccc2OC)sc2c1CCC2 (stereo unspecified),> 50,Active,> 20,7,,,,,,,0.7,1.1,,> 50,,1,2 to 9,> 20,,
C=CCN1C(=O)C2(Nc3ccccc3C(=O)N2c2ccccc2OC)c2ccccc21 (stereo unspecified),> 50,Active,> 20,21.6,,,,,,,0.7,1,,> 50,,1.2,2 to 9,> 20,,
O=C(CSc1nnc(-c2cccs2)n1Cc1ccco1)Nc1ccc2c(c1)OCCO2,> 50,Active,> 20,6,,,,,,,0.13,0.2,,> 50,,0.3,2 to 9,> 20,20,
Cc1ccc(C(O)(C(=O)NNc2cc(Cl)ccc2Cl)c2ccc(C)cc2)cc1,> 50,Active,> 20,10.3,,,,,,,0.8,1.3,,> 50,,1.7,2 to 9,> 20,,
COc1ccc(Nc2nc(NCc3ccco3)nc(N/N=C\c3cc(Br)c(O)c(Br)c3)n2)cc1,20 to 40,Active,,,2.7,1.9,inactive,Active,,,,,1.4 to 2.2,20 to 40,Active,,,,,3.5
COc1ccc(CCNC(=O)Cn2c(-c3nonc3N)nc3ccccc32)cc1OC,> 50,Active,> 20,13.1,,,,,,,0.5,0.8,,> 50,,0.9,2 to 9,> 20,,
COc1ccc(N(CC(=O)NC(C)c2ccccc2)S(=O)(=O)c2ccc(OC)c(OC)c2)cc1 (stereo unspecified),> 50,Active,> 20,46.7,,,,,,,0.07,0.1,,> 50,,0.1,2 to 9,> 20,50,
COc1ccccc1OCCNC[C@@H](O)COc1cccc2[nH]c3ccccc3c12 [(R)-Carvedilol],> 70,Active,,,6.3,3.3,inactive,Active,1 to 3.7,,0.9,1.4,1.4 to 2.2,> 70,Active,,,,,
